Screens deposited in PubChem BioAssay by The Scripps Research Institute Molecular Screening Center.
Shown are actives, neighbours in structure and some others; about 1.6% of the full set was active somewhere.
TCR CD3 inh = blocks the human TCR-CD3 interaction; TAMRA-labeled TCR probe fluorescence, biochemical; inhibition, % at 9.4 µM; AID 651800; actives 0.37% (n = 360,000); in the data active = inhibition above about 19%;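 note: recombinant mutant TCR 2C K166C tagged with TAMRA read by polarization; 0% = receptor in buffer alone and 100% = receptor with positive control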
DAGLB inhibitor = diacylglycerol lipase beta (human) inhibition; Q8NCG7; HEK293T DAGLB membrane lysate, EnzChek fluorogenic substrate; inhibition, % at 5.17 µM; actives 0.059% (n = 340,000); AID 504411; in the data active = inhibition above about 34%;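 note: 0% = enzyme with vehicle and 100% = wells lacking enzyme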
Target sequence (Q8NCG7 whole entry, looked up): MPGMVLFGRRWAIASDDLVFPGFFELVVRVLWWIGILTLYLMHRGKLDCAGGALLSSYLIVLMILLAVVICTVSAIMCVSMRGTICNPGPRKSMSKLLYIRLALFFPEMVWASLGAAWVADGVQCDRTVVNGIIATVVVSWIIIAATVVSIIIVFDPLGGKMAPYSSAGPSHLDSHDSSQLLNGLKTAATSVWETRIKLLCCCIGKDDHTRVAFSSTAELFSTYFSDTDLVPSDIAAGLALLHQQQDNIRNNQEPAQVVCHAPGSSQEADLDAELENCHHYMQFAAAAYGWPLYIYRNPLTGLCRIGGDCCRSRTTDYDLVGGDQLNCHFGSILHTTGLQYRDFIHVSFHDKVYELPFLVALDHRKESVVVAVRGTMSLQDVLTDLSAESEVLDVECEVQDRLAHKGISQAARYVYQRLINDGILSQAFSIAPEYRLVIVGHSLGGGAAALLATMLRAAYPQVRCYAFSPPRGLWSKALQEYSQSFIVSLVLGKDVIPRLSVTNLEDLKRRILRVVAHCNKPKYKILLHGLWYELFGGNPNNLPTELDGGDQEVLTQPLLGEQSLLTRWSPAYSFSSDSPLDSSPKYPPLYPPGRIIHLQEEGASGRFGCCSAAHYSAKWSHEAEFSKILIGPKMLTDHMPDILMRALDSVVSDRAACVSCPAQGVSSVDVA
mABHD4 FP = inhibitors of mouse ABHD4; actives 0.54% (n = 370,000); AID 720543; Q8VD66; purified mABHD4, FP-Rh probe fluorescence polarization; inhibition, % at 8.92 µM;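 active = inhibition exceeding the mean over every tested compound plus 3 SD, cut at about 30% in these data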;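 note: 0% = plate median of compound wells and 100% = S159A mutant with DMSO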
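Assay system: wild-type mouse ABHD4 protein; compound: single nominal dose of 8.92 µM, 0.89% DMSO final; schedule: 45 min + 60 min at 25 °C; measured by: FP readout, ex 525 nm / em 598 nm; evaluation: % inhibition of FP-Rh probe binding versus controls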
HTRA1 inhibitor = inhibitors of human serine peptidase HTRA1. recombinant HTRA1, FP-rhodamine activity-based probe, fluorescence polarization. inhibition, % at 5.96 µM. actives 0.5% (n = 340,000). AID 504803; in the data active = inhibition above about 36%;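 note: 0% = enzyme with DMSO and 100% = wells lacking enzyme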
SIAE inh = human SIAE inhibition, primary screen. Q9HAT2. AID 1053197. actives 0.69% (n = 370,000). inhibition, % at 9.66 µM. SIAE FP-Rh probe binding, fluorescence polarization;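 active = inhibition above a cutoff: mean of compounds within the control limits plus 3 SD of those, cut at about 17% in these data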;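 note: 0% = plate median of compound wells and 100% = probe without SIAE protein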
SIAE inh conf = human SIAE inhibition, confirmation; shares compounds with SIAE inh; SIAE FP-Rh activity-based probe, fluorescence polarization; inhibition, % at 9.66 µM; actives 13% (n = 2,300);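 active = mean inhibition of the replicates above the hit cutoff set in the primary screen, cut at about 17% in these data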;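 note: 0% = SIAE with DMSO and probe and 100% = probe without SIAE; inhibitors lower polarization as more probe stays unbound to SIAE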
Numbers without * were called inactive; · = no result given.

SMILES	TCR CD3 inh	DAGLB inhibitor	mABHD4 FP	HTRA1 inhibitor	SIAE inh	SIAE inh conf
COC(CNC(=O)[C@H](Cc1ccccc1)NCC(=O)NC1CCCCC1)OC	·	·	2	·	4	·
CCNC(=S)NNC(=O)c1cc(-c2cccc(OC)c2)nc2ccccc12	3	-1	11	1	22*	1
Cc1ccc(/C=N\NC(=O)/C(=C\Nc2nccc(C)n2)NC(=O)c2ccccc2)cc1	3	0	10	-7	18*	7
CC(C)C[C@@H]1COc2cc(Br)ccc2S(=O)(=O)N1Cc1cn(Cc2ccccc2)nn1	·	·	0	·	3	·
CC1CCC2(CCC(=O)N2CCCOC(=O)NC(C)(C)C)CC1 (stereo not drawn)	·	·	0	·	47*	-5
COc1ccc(/C=N/NC(=O)c2cccnc2)cc1CN1CCCc2ccccc21	-4	3	17	6	22*	19*
O=C(c1ccc([N+](=O)[O-])cc1)N1CCOCC1	-3	1	5	8	18*	-3
O=C(CSc1nnc(COc2ccccc2)n1-c1ccc(Cl)cc1)Nc1ccc2c(c1)OCCO2	·	·	-12	·	-1	·
C=C[C@]1(C)C=C2CC[C@H]3[C@@](C)(CCC[C@@]3(C)C(=O)O)[C@@H]2CC1	·	2	·	-16	·	·
COc1ccc(OC)c(/C=N/NC(=O)c2cc3c(OC)cc(OC)cc3[nH]2)c1	3	-1	3	-6	7	·
COC(=O)CCN(Cc1ccc(OC)cc1OC)S(=O)(=O)c1ccccc1Br	3	·	-9	·	-5	·
C[C@]12CCC(=O)C=C1C=C[C@@H]1[C@@H]2CC[C@@]2(C)[C@H]1CC[C@@]21CCC(=O)O1	-4	-5	1	0	19*	1
CCOc1ccc(/C=N/NC(=O)c2cc3c(OC)cc(OC)cc3[nH]2)cc1OC	-2	-6	8	5	43*	0
NNC(=O)c1cc2ccccc2cc1O	5	1	21	31	18*	6
c1nc(NCC2CCOC2)c2cc(-c3ccc4c(c3)OCO4)ccc2n1 (stereo not drawn)	·	·	-3	·	-28	·
COC(=O)[C@]12C[C@H](CC(=O)NCCCN3CCCC3=O)C(=O)N(Cc3cccc4ccccc34)C1=C[C@H](C(C)(C)C)O[C@@H]2C	·	·	-2	·	-1	·
NNC(=O)c1ccc(Cn2cccn2)o1	11	0	4	3	21*	-4
CCN1Cc2nnn(Cc3ccccc3)c2-c2cc(N3CCCC3)ccc2S1(=O)=O	·	·	23	·	3	·
CCN(CC)c1ccc(/C=N/NC(=O)c2cccc(S(=O)(=O)N3CCOCC3)c2)c(O)c1	-2	4	15	21	20*	11
CN(C)/C=N/C(=S)Nc1cc(Cl)cc(Cl)c1	7	0	0	-10	17*	1
NC(=O)C1CCN(c2ncc(Br)s2)CC1	·	·	27	·	21*	4
CC(=O)N[C@H]1C[C@@H]2O[C@H](CO)CC[C@@H]2O[C@@H]1CCc1ccc(-c2ccc(F)cc2)cc1	·	·	4	·	5	·
CC(=O)Nc1cc(-c2cccc(NS(C)(=O)=O)c2)cn2c(-c3cccc(C(F)(F)F)c3)cnc12	-3	·	-27	·	-19	·
Cn1c(SCC(=O)c2ccc3c(c2)OCO3)nnc1-c1ccccn1	1	-1	0	-4	25*	1
Cc1ccc(S(=O)(=O)Cc2ccc(C(=O)NCc3cccs3)o2)cc1	-2	-2	-1	5	69*	-11
SMILES	TCR CD3 inh	DAGLB inhibitor	mABHD4 FP	HTRA1 inhibitor	SIAE inh	SIAE inh conf
O=C1c2ccccc2C(Nc2ccc3c(c2)OCO3)N1Cc1ccco1 (stereo not drawn)	-3	7	18	24	19*	6
CCNC(=S)Nc1cc(C(=O)N2CCCC2)ccc1N1CCCC1	2	0	1	0	23*	1
c1ccc(OCc2nnc(-c3ccccc3)o2)cc1	2	-8	1	-3	11	·
Cc1nc(NS(=O)(=O)c2ccccc2)sc1NC(=O)Nc1ccc(Cl)cc1	-10	7	18	3	18*	27*
Cc1[nH]c2ccccc2c1CC(=O)Nc1ccc(Nc2cccnc2)c(-c2ccc(Oc3ccccc3)cc2)c1	-2	·	5	·	9	·
CCc1nnc(NC(=O)CSc2sc3c(O)cc(=O)[nH]c3c2C#N)s1	4	6	-6	-11	-22	·
Cc1ccccc1N1CCN(S(=O)(=O)N(C)C)CC1	1	-1	2	1	21*	3
COc1ccc(C(=O)Oc2ccc3ccc(=O)oc3c2)cc1	7	-2	0	2	-10	·
COc1ccc(C(=O)N/N=C/c2ccc(OC)c(CN3CCCc4ccccc43)c2)cc1	6	2	-5	-15	4	·
CCOC(=O)c1c[nH]n(-c2ccc(C)cc2)c1=O	-4	-1	3	-2	18*	1
COc1cc(NC(=O)C2CCN(c3nnc(-n4cccc4)s3)CC2)cc(OC)c1	·	·	-9	·	-4	·
COC(=O)c1cn(-c2ccc3c(c2)[C@@]2(CC(=O)N(C)C2c2ccccc2)C(=O)N3CC(C)C)nn1 (stereo partly drawn)	·	·	1	·	0	·
Cc1c(C#N)c(N)nc(Cl)c1C#N	4	-1	-3	-6	9	·
COc1ccc(N2CC(C(=O)Nc3ccc([N+](=O)[O-])cc3Br)CC2=O)cc1 (stereo not drawn)	7	-3	5	-6	6	·
Cc1cccc(OCC(=O)NCc2ccccc2)c1	0	-4	9	2	-5	·
CN(c1ccc(NC(=O)CCc2c[nH]c3ccccc23)cc1)c1ccccn1	-3	·	-1	·	27*	22*
C=CCN1[C@H](CC(C)C)COc2cccc(N3CCSCC3)c2S1(=O)=O	·	·	-11	·	4	·
COC(=O)C(NC(=O)c1ccco1)(Nc1ccc(Br)cn1)C(F)(F)F (stereo not drawn)	-14	-4	2	-4	22*	0
COc1ccc(N2C(=O)c3n[nH]c(C(C)C)c3C2c2ccc(C)cc2)cc1 (stereo not drawn)	-4	·	-8	·	-7	·
COCC(=O)Nc1ccc2c(c1)C(=O)N(C)[C@@H]1CC[C@@H](CC(=O)OC)O[C@H]1CO2	·	·	7	·	3	·
Cc1nc(Nc2ccc(Cl)cc2)c2nnn(Cc3ccccc3)c2n1	3	-6	0	-9	1	·
Nc1ncnc2c1ncn2[C@@H]1O[C@H](C(=O)NCc2ccc(OC(F)(F)F)cc2)[C@@H](O)[C@H]1O	-3	·	2	·	10	·
O=[N+]([O-])c1ccc(Cl)c(/C=N/n2c(COc3ccccc3)n[nH]c2=S)c1	7	-1	-7	5	10	·
Cc1ccc(N2C(=O)c3cccc4c(C(=O)O)ccc(c34)C2=O)cc1	-2	·	-1	·	-4	·
CCOc1ccc(NC(=O)c2cc3ccccc3cc2O)cc1	-5	-3	16	4	18*	-1
